Results: ChEMBL document CHEMBL2177098, “Synthesis and evaluation of novel ¹⁸F labeled 2-pyridinylbenzoxazole and 2-pyridinylbenzothiazole derivatives as ligands for positron emission tomography (PET) imaging of β-amyloid plaques” (J Med Chem, 2012)
Calls of active or inactive are those of the source. The rule behind the calls is not given here.

Tests used:
[1] = Displacement of [125I]-IMPY from amyloid beta (1 to 42) fibrils after 2 hrs by gamma-counting analysis
Procedure, shortened: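 Competition binding with aggregated Aβ1-42 fibrils and [125I]IMPY (60000−100000 cpm/100 μL) in 0.05% BSA (1 mL total); inhibitors 10⁻⁴−10^−8.5 M in ethanol. Incubated 37 °C for 2 h, then GF/B vacuum filtration with PBS (0.02 M, pH 7.4) washes and γ counting. Three repeats; IC50 converted to Ki by Cheng−Prusoff.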

Mus musculus [2] = organism: Mus musculus; experiment: Binding affinity to amyloid beta plaques in transgenic C57BL6 mouse hippocampus expressing APP Swedish mutant/PSEN1 at 370 KBq/100 ul after 1 hr by thioflavinS-staining method; format: tissue-based; settings: tested as the 18F-labelled form
Procedure, shortened: (§1)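 Paraffin brain sections from 12-month-old Tg mice (C57BL6, APPswe/PSEN1) and age-matched controls, deparaffinized through xylene and graded ethanol, then PBS (0.2 M, pH 7.4) 30 min. Incubated with 18F tracer (370 KBq per 100 μL) 1 h at room temperature, washed in 40% EtOH, rinsed in water, then phosphor plate exposure 2 h. The same sections were afterwards stained with 0.125% thioflavin S in 10% EtOH for 3 min and washed in 40% EtOH.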

Mus musculus [3] = organism: Mus musculus; experiment: Binding affinity to amyloid beta plaques in transgenic C57BL6 mouse hippocampus expressing APP Swedish mutant/PSEN1 at 370 KBq/100 ul after 1 hr by autoradiographic analysis; format: tissue-based; settings: tested as the 18F-labelled form; procedure, shortened: as §1
[4] = biological target: Amyloid-beta precursor protein (Homo sapiens) (UniProt P05067); experiment: Binding affinity to amyloid beta plaques in Alzheimer patient brain at 370 KBq/100 ul after 1 hr by autoradiographic analysis; settings: tested as the 18F-labelled form
Chain of Amyloid-beta precursor protein (Homo sapiens) (P05067 whole entry): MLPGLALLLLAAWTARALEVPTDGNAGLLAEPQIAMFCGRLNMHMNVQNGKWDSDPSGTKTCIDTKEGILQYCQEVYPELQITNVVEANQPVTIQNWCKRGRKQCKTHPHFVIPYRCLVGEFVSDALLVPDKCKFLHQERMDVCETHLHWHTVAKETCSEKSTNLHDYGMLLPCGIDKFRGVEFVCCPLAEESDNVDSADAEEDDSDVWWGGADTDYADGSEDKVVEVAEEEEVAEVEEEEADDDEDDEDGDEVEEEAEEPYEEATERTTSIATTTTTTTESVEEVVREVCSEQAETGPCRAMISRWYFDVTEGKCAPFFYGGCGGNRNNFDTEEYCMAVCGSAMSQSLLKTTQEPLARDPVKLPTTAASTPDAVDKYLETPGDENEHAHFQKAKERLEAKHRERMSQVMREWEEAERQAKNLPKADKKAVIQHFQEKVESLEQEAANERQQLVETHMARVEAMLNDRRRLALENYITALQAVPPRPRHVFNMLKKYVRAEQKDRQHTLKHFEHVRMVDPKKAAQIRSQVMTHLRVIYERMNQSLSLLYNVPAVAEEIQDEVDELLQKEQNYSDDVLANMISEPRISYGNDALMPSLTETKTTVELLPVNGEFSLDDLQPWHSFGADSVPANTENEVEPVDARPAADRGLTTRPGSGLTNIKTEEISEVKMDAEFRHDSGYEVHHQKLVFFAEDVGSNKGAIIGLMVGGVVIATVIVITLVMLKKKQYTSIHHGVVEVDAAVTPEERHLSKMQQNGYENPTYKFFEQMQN

Mus musculus [5] = organism: Mus musculus; experiment: Binding affinity to amyloid beta plaques in transgenic C57BL6 mouse cortex expressing APP Swedish mutant/PSEN1 at 370 KBq/100 ul after 1 hr by autoradiographic analysis; settings: tested as the 18F-labelled form; procedure, shortened: as §1
Mus musculus [6] = organism: Mus musculus; experiment: Binding affinity to amyloid beta plaques in transgenic C57BL6 mouse cortex expressing APP Swedish mutant/PSEN1 at 370 KBq/100 ul after 1 hr by thioflavinS-staining method; settings: tested as the 18F-labelled form; procedure, shortened: as §1

- Ki [1]: 9.3 nM
- Activity (Mus musculus [2]): Active
- Activity (Mus musculus [3]): Active
- Activity [4]: Active
- Activity (Mus musculus [5]): Active
- Activity (Mus musculus [6]): Active
SMILES: CNc1ccc(-c2nc3ccc(OCCOCCOCCF)cc3s2)cn1
